Results reported in ChEMBL document CHEMBL3596186, “Synthesis and biological evaluation of diarylthiazole derivatives as antimitotic and antivascular agents with potent antitumor activity” (Bioorg Med Chem, 2015).
The source made the active and inactive calls. No cut-off for these calls is given here.

Assays:
HepG2 [1] = assay: Cell cycle arrest in human HepG2 cells assessed as accumulation at G1 phase at 1 uM after 24 hrs by flow cytometry (reference value: 62.74%); assay type: functional
HepG2 [2] = assay: Cell cycle arrest in human HepG2 cells assessed as accumulation at S phase at 0.5 uM after 24 hrs by flow cytometry (reference value: 23.97%); assay type: functional
HepG2 [3] = assay: Induction of apoptosis in human HepG2 cells assessed as necrotic cells at 0.2 uM after 24 hrs by annexin V/propidium iodide staining-based flow cytometry (reference value: 1.59%); assay type: functional
HepG2 [4] = assay: Induction of apoptosis in human HepG2 cells assessed as early apoptotic cells at 0.5 uM after 24 hrs by annexin V/propidium iodide staining-based flow cytometry (reference value: 0.87%); assay type: functional
HepG2 [5] = assay: Induction of apoptosis in human HepG2 cells assessed as late apoptotic cells at 0.5 uM after 24 hrs by annexin V/propidium iodide staining-based flow cytometry (reference value: 3.74%); assay type: functional
HepG2 [6] = assay: Induction of apoptosis in human HepG2 cells assessed as necrotic cells at 0.5 uM after 24 hrs by annexin V/propidium iodide staining-based flow cytometry (reference value: 1.59%); assay type: functional
HepG2 [7] = assay: Induction of apoptosis in human HepG2 cells assessed as early apoptotic cells at 1 uM after 24 hrs by annexin V/propidium iodide staining-based flow cytometry (reference value: 0.87%); assay type: functional
HepG2 [8] = assay: Induction of apoptosis in human HepG2 cells assessed as late apoptotic cells at 1 uM after 24 hrs by annexin V/propidium iodide staining-based flow cytometry (reference value: 3.74%); assay type: functional
HepG2 [9] = assay: Induction of apoptosis in human HepG2 cells assessed as early apoptotic cells at 0.2 uM after 48 hrs by annexin V/propidium iodide staining-based flow cytometry (reference value: 0.87%); assay type: functional
HepG2 [10] = assay: Induction of apoptosis in human HepG2 cells assessed as necrotic cells at 0.2 uM after 48 hrs by annexin V/propidium iodide staining-based flow cytometry (reference value: 1.59%); assay type: functional
HepG2 [11] = assay: Induction of apoptosis in human HepG2 cells assessed as necrotic cells at 1 uM after 48 hrs by annexin V/propidium iodide staining-based flow cytometry (reference value: 1.59%); assay type: functional
HUVEC [12] = assay: Antimigratory activity against HUVEC at 500 nM after 24 hrs by phase contrast microscopy; assay type: functional, cell-based; conditions: Homo sapiens
Procedure, shortened: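 HUVEC monolayers grown overnight in 6-well plates, scratched with pipet tips, washed twice with PBS, then given fresh EBM2 with vehicle or compound. Imaged by phase contrast at 0 and 24 h (100×). Migrated cells counted manually in 3 separate fields; mean ± SD from three fields.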

HUVEC [13] = assay: Antivascular activity against HUVEC assessed as aggregation of cells in small clumps at 250 to 500 nM after 8 hrs by Matrigel assay; assay type: functional, cell-based; conditions: Homo sapiens
Procedure, shortened: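 Wells of prechilled plates coated with Matrigel and solidified 45 min at 37 °C. HUVECs (1 × 10^4) in EBM-2 containing compound (125-500 nM) seeded onto the gel and incubated 8 h at 37 °C. Capillary networks photographed at 100×; tubule numbers and line lengths counted manually.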

HCT-116 [14] = assay: Antitumor activity against human HCT116 cells xenografted in ip dosed Balb/c athymic nude mouse assessed as tumor growth inhibition administered daily; assay type: functional, organism-based
Procedure, shortened: (§1)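 Female Balb/C athymic nude mice, 5-6 weeks old, implanted s.c. in the right flank with HCT116 cells in 100 µL HBSS. Tumor volume (π/6 × L × W²) and body weight measured every 2 days. Inhibition = (1 − treated/control tumor weight) × 100%.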

HCT-116 [15] = assay: Antitumor activity against human HCT116 cells xenografted in Balb/c athymic nude mouse assessed as tumor growth inhibition at 50 mg/kg, ip administered daily after 42 days; assay type: functional; conditions: HCT-116, ip, 1008 h, read-out: TGI; procedure, shortened: as §1
Mus musculus [16] = assay: Toxicity in Balb/c athymic nude mouse xenografted with human HCT116 cells assessed as loss in body weight at 20 to 50 mg/kg, ip administered daily; assay type: organism-based, HCT-116; conditions: in vivo
Procedure, shortened: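 Female Balb/C athymic nude mice, 5-6 weeks old, implanted s.c. in the right flank with cells in HBSS. Once tumours reached about 100 mm3, mice were randomized (6 per group) to vehicle, 5-FU 10 mg/kg, or test agent 20 or 50 mg/kg i.p. daily. Body weight was recorded every two days.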

Mus musculus [17] = assay: Toxicity in Balb/c athymic nude mouse xenografted with human HCT116 cells assessed as change in feeding and animal behavior at 20 to 50 mg/kg, ip administered daily; assay type: organism-based, HCT-116; conditions: in vivo
[18] = Antiproliferative activity against human doxorubicin-resistant MCF7 cells after 48 hrs by MTT assay; assay type: functional, cell-based; conditions: MCF7, 48 h
Procedure, shortened: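 MCF-7/ADR (doxorubicin-resistant) and A549/T (taxol-resistant) cells in RPMI-1640 with 10% FBS and penicillin/streptomycin. Log-phase cells at 40,000-50,000 cells/mL exposed to graded concentrations for 48 h. MTT 3 h, DMSO solubilization, absorbance 570 nm. IC50 from percent growth versus untreated control; mean ± SEM of ≥3 independent experiments.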

HCT-116 [19] = assay: Cell cycle arrest in human HCT116 cells assessed as accumulation at G1 phase at 0.5 uM after 24 hrs by flow cytometry (reference value: 53.98%); assay type: functional
HCT-116 [20] = assay: Cell cycle arrest in human HCT116 cells assessed as accumulation at G2/M phase at 0.5 uM after 24 hrs by flow cytometry (reference value: 20.36%); assay type: functional
HCT-116 [21] = assay: Induction of apoptosis in human HCT116 cells assessed as early apoptotic cells at 0.2 uM after 24 hrs by annexin V/propidium iodide staining-based flow cytometry (reference value: 2.83%); assay type: functional
Procedure, shortened: (§2)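 HCT116 cells treated with compound or DMSO for 24 or 48 h, trypsinized, washed twice in PBS and dual-stained with annexin-V and PI. Analysed by flow cytometry: early apoptotic cells scored as annexin-V+/PI−, late apoptotic cells as annexin-V+/PI+.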

HCT-116 [22] = assay: Induction of apoptosis in human HCT116 cells assessed as viable cells at 0.2 uM after 24 hrs by annexin V/propidium iodide staining-based flow cytometry (reference value: 92%); assay type: functional; conditions: HCT-116, 24 h, read-out: Activity
HCT-116 [23] = assay: Induction of apoptosis in human HCT116 cells assessed as necrotic cells at 0.5 uM after 24 hrs by annexin V/propidium iodide staining-based flow cytometry (reference value: 3.49%); assay type: functional
HCT-116 [24] = assay: Induction of apoptosis in human HCT116 cells assessed as early apoptotic cells at 1 uM after 24 hrs by annexin V/propidium iodide staining-based flow cytometry (reference value: 2.83%); assay type: functional; procedure, shortened: as §2
HCT-116 [25] = assay: Induction of apoptosis in human HCT116 cells assessed as viable cells at 0.2 uM after 48 hrs by annexin V/propidium iodide staining-based flow cytometry (reference value: 92%); assay type: functional; conditions: HCT-116, 48 h, read-out: Activity
HCT-116 [26] = assay: Induction of apoptosis in human HCT116 cells assessed as late apoptotic cells at 0.5 uM after 48 hrs by annexin V/propidium iodide staining-based flow cytometry (reference value: 1.71%); assay type: functional
HCT-116 [27] = assay: Induction of apoptosis in human HCT116 cells assessed as viable cells at 0.5 uM after 48 hrs by annexin V/propidium iodide staining-based flow cytometry (reference value: 92%); assay type: functional; conditions: HCT-116, 48 h, read-out: Activity
HCT-116 [28] = assay: Induction of apoptosis in human HCT116 cells assessed as late apoptotic cells at 1 uM after 48 hrs by annexin V/propidium iodide staining-based flow cytometry (reference value: 1.71%); assay type: functional

Q: With `CCOc1ccc(-c2nc(N)sc2-c2cc(OC)c(OC)c(OC)c2)cc1` as the compound, how does the Activity (HepG2 [1]) read?
A: The Activity was 8.69%.

Q: And the Activity (HepG2 [2])?
A: Its Activity is 7.29%.

Q: What about the Activity (HepG2 [3]) of the same compound?
A: Its Activity is 0.95%.

Q: And the Activity (HepG2 [4])?
A: The Activity was 11.2%.

Q: What about the Activity (HepG2 [5]) of the same compound?
A: Its Activity is 7.86%.

Q: What about the Activity (HepG2 [6]) of the same compound?
A: Its Activity is 0.81%.

Q: What about the Activity (HepG2 [7]) of the same compound?
A: The Activity was 25.4%.

Q: What about the Activity (HepG2 [8]) of the same compound?
A: The Activity was 8.34%.

Q: And the Activity (HepG2 [9])?
A: Its Activity is 66.6%.

Q: And the Activity (HepG2 [10])?
A: Its Activity is 0.79%.

Q: What about the Activity (HepG2 [11]) of the same compound?
A: Its Activity is 0.4%.

Q: And the Activity (HUVEC [12])?
A: The Activity was “Active”.

Q: What about the Activity (HUVEC [13]) of the same compound?
A: Its Activity is “Active”.

Q: And the Activity (HCT-116 [14])?
A: The Activity was “Dose-dependent effect”.

Q: What about the inhibition in vivo at 50 mg/kg (HCT-116 [15]) of the same compound?
A: The inhibition in vivo at 50 mg/kg was 55.1%.

Q: What about the Activity (Mus musculus [16]) of the same compound?
A: The Activity was “Toxic”.

Q: What about the Activity (Mus musculus [17]) of the same compound?
A: The Activity was “Non-toxic”.

Q: And the IC50 [18]?
A: The IC50 was 190 nM.

Q: What about the Activity (HCT-116 [19]) of the same compound?
A: The Activity was 11.45%.

Q: What about the Activity (HCT-116 [20]) of the same compound?
A: Its Activity is 68.04%.

Q: And the Activity (HCT-116 [21])?
A: The Activity was 7.8%.

Q: And the viability at 0.2 µM (HCT-116 [22])?
A: The viability at 0.2 µM was 80.4%.

Q: And the Activity (HCT-116 [23])?
A: Its Activity is 3.5%.

Q: And the Activity (HCT-116 [24])?
A: Its Activity is 17.6%.

Q: And the viability at 0.2 µM (HCT-116 [25])?
A: The viability at 0.2 µM was 31.1%.

Q: And the Activity (HCT-116 [26])?
A: The Activity was 26.2%.

Q: What about the viability at 0.5 µM (HCT-116 [27]) of the same compound?
A: The viability at 0.5 µM was 29.1%.

Q: And the Activity (HCT-116 [28])?
A: Its Activity is 32.6%.
